Assay results published in ChEMBL document CHEMBL5257036, “Benzophenone-nucleoside derivatives as telomerase inhibitors: Design, synthesis and anticancer evaluation in vitro and in vivo” (Eur J Med Chem, 2016).
Active and inactive are the calls of the source. No cut-off for these calls is given here.

Assays:
[1] = target: T1, Telomerase reverse transcriptase (Homo sapiens, UniProt O14746); assay: Inhibition of telomerase activity in human SGC-7901 cells at 0.082 to 60 ug/mL incubated for 24 hrs by TRAP-PCR-ELISA assay; settings: dose 0.082-60 ug/mL
SGC-7901 = assay: Antiproliferative activity against human SGC-7901 cells measured after 48 hrs by MTT assay; type: functional, cell-based; settings: SGC-7901, 48 h
Summary of the method: (§1)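 Cells grown to log phase in RPMI 1640 with 10% FBS, seeded at 3 × 10⁴ cells/mL, and preincubated 24 h at 37 °C, 5% CO₂. Compounds were added at pre-set concentrations to 6 wells each, with doxorubicin as reference, and exposed for 48 h. MTT was then added and absorbance read at 570 nm.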

HeLa = assay: Antiproliferative activity against human HeLa cells measured after 48 hrs by MTT assay; type: functional, cell-based
Summary of the method: as §1

SMMC-7721 = assay: Antiproliferative activity against human SMMC-7721 cells measured after 48 hrs by MTT assay; type: functional, cell-based; settings: SMMC-7721, 48 h
Summary of the method: as §1

HepG2 = assay: Antiproliferative activity against human HepG2 cells measured after 48 hrs by MTT assay; type: functional, cell-based; settings: HepG2, 48 h
Summary of the method: as §1

[2] = target: T1, Telomerase reverse transcriptase; assay: Inhibition of telomerase activity in human SGC-7901 cells incubated for 24 hrs by TRAP-PCR-ELISA assay; type: cell-based
Summary of the method: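 Extract was mixed with TRAP reaction mix, incubated 25 °C for 30 min, then 35 PCR cycles (94/50/72 °C). Products detected by anti-DIG-peroxidase ELISA at 490 nm; mean ± SD.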

T1 sequence (O14746 whole entry): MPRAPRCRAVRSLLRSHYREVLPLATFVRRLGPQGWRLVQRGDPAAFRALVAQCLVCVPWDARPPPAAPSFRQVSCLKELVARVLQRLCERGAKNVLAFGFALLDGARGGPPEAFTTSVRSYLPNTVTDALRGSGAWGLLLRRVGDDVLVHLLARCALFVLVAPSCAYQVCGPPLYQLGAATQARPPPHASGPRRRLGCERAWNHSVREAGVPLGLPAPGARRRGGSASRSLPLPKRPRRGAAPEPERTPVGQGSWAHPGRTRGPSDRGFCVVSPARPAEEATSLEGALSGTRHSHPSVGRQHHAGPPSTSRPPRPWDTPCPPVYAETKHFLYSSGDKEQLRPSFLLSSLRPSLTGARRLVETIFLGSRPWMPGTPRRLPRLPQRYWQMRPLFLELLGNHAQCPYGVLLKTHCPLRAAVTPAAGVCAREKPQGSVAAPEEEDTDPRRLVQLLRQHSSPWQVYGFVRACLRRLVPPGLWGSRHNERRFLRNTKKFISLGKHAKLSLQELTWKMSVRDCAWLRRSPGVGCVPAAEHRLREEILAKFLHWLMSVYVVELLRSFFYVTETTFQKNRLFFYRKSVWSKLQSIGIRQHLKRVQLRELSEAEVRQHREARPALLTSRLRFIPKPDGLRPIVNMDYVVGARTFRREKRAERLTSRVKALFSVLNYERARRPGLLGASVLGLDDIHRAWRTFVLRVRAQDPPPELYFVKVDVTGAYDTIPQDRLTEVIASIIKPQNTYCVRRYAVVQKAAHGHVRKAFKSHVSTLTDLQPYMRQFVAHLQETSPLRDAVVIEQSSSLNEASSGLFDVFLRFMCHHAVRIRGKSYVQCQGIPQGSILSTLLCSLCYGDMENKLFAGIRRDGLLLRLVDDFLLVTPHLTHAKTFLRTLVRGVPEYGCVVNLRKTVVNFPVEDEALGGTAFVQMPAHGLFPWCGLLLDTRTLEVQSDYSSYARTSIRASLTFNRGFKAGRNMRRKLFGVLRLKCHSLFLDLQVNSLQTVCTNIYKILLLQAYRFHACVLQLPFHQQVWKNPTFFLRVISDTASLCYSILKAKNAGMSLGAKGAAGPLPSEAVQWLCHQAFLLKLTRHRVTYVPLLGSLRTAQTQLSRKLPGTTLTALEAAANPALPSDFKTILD

| inhibition [1] | IC50 (SGC-7901) [µM] | IC50 (HeLa) [µM] | IC50 (SMMC-7721) [µM] | IC50 (HepG2) [µM] | IC50 [2] [µM] | SMILES |
| --- | --- | --- | --- | --- | --- | --- |
| inactive |  |  |  |  |  | COc1ccc(C(=O)c2cc(Br)ccc2Cl)cc1OCC(=O)OC[C@@H]1C=C[C@H](n2cc(C)c(=O)[nH]c2=O)O1 |
|  | 23.4 | 12.8 | 21.2 | 15 |  | COc1ccc(C(=O)c2cc(OC)c(OC)c(OC)c2)cc1OCC(=O)OC[C@@H]1C=C[C@H](n2cc(C)c(=O)[nH]c2=O)O1 |
|  | 3.41 | 3.99 | 1.95 |  |  | COc1cccc2c1C(=O)c1c(O)c3c(c(O)c1C2=O)C[C@@](O)(C(=O)CO)C[C@@H]3O[C@H]1C[C@H](N)[C@H](O)[C@H](C)O1 [DOXORUBICIN] |
|  | 48.1 | 50.2 |  |  |  | COc1ccc(C(=O)c2ccc([N+](=O)[O-])cc2)cc1OCC(=O)OC[C@@H]1C=C[C@H](n2cc(C)c(=O)[nH]c2=O)O1 |
|  | 31.4 | 28.6 | 20.1 | 28.6 |  | COc1cc(OC)c(C(=O)c2ccc(OC)c(OCC(=O)OC[C@@H]3C=C[C@H](n4cc(C)c(=O)[nH]c4=O)O3)c2)cc1OC |
|  | 4.19 | 6.51 | 3.21 | 11.1 |  | COc1ccc(C(=O)c2cccc(Cl)c2)cc1OC(=O)CCC(=O)OC[C@@H]1C=C[C@H](n2cc(C)c(=O)[nH]c2=O)O1 |
|  | 2.27 | 2.65 | 2.86 | 6.85 | 6.43 | COc1cc(OC)c(C(=O)c2ccc(OC)c(OC(=O)CCC(=O)OC[C@@H]3C=C[C@H](n4cc(C)c(=O)[nH]c4=O)O3)c2)cc1OC |
